This is an account of results in ChEMBL document CHEMBL3745653, “Honokiol for the Treatment of Neonatal Pain and Prevention of Consequent Neurobehavioral Disorders” (J Nat Prod, 2015).

Activity calls are given as the source filed them.

The subject of data set [1] is Rattus norvegicus. In words: Antinociceptive activity in Wistar rat pups assessed as paw-lifting at 10 mg/kg, ip administered 1 hr on postnatal day 7 prior to formalin challenge measured for 60 secs at 5 mins interval for 60 mins. In kind it is functional, organism-based. The essentials:
(§1)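 Honokiol in corn oil (vehicle alone as control) given ip 1 h before intraplantar sc injection of 5% formalin (10 μL) or saline into the left forepaw. Recuperation behaviours (paw licking, lifting, flinching, rolling) scored for 60 s at 5 min intervals over 60 min. Phase I at 5 min, phase II tonic period 5−60 min. Blinded observers, n = 8 per group, mean ± SEM.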

Data set [2] deals with Rattus norvegicus. In words: Antinociceptive activity in Wistar rat pups assessed as flinching at 10 mg/kg, ip administered 1 hr on postnatal day 7 prior to formalin challenge measured for 60 secs at 5 mins interval for 60 mins. In kind it is functional, organism-based. The essentials: as §1
For data set [3], the system named is Rattus norvegicus. Briefly: Antinociceptive activity in Wistar rat pups assessed as rolling at 10 mg/kg, ip administered 1 hr on postnatal day 7 prior to formalin challenge measured for 60 secs at 5 mins interval for 60 mins. In kind it is functional, organism-based. Put shortly: as §1
For data set [4], the system named is Rattus norvegicus. Briefly: Antinociceptive activity in formalin-induced Wistar rat pups pain model assessed as decrease in recuperation time at 10 mg/kg, ip administered 1 hr on postnatal day 7 prior to formalin challenge. The class given is functional. Put shortly: as §1
Data set [5] has as its system Rattus norvegicus. In words: Antinociceptive activity in formalin-induced Wistar rat pups pain model assessed as decrease in thermal hyperalgesia at 10 mg/kg, ip administered daily from postnatal day 4 to day 6 prior to formalin challenge followed by further compound administration every other day until postnatal day 17 to day 21 by hot plate test. In kind it is functional, organism-based. Put shortly: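 Chronic severe pain model: 5% formalin (10 μL sc) or saline injected into each paw in sequence at 1 h intervals, daily P4−P6. Honokiol or corn oil ip before insult each day, then every other day until P21. Latency to jump on a 55 ± 2 °C hot plate, cutoff 30 s. Three readings at least 15 min apart averaged per animal. Blinded, mean ± SEM.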

The subject of data set [6] is Rattus norvegicus. In words: Antinociceptive activity in formalin-induced Wistar rat pups pain model assessed as improved exploratory behavior at 10 mg/kg, ip administered 1 hr on postnatal day 7 prior to formalin challenge measured on postnatal day 21 by defensive withdrawal test. The class given is functional, organism-based. Put shortly: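 Defensive withdrawal at P21, during the dark cycle, after the neonatal formalin or saline insult with ip honokiol or corn oil. Habituation to the 50 × 50 × 50 cm open field for 10 min without the chamber. Animals then started in a dark chamber along the wall. Latency measured until all four paws were outside the chamber. Blinded, mean ± SEM.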

The subject of data set [7] is Rattus norvegicus. In words: Toxicity in formalin-induced Wistar rat pups pain model assessed as change in exploratory behavior by measuring distance travelled at 10 mg/kg, ip administered 1 hr […] prior to formalin challenge measured for 5 mins on postnatal day 21 by open field test. In kind it is organism-based. As to conditions: in vivo. The essentials: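 Open-field test at P21 during the dark cycle, 1 h after ip honokiol or corn oil. Rats explored a 50 × 50 × 50 cm box for 5 min under video tracking, and total distance travelled was calculated. n = 3 or 4 per group.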

Data set [8] concerns Rattus norvegicus. Briefly: Antinociceptive activity in formalin-induced Wistar rat pups pain model assessed as downregulation of c-Fos expression in hippocampus at 10 mg/kg, ip administered on postnatal day 7 measured after 3 days post formalin challenge by immunohistochemical staining assay relative to control. The class given is functional, organism-based. Put shortly: (§2)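 c-Fos immunohistochemistry on brain sections from P7 rats after the 3-day formalin or control protocol. Sections fixed in formalin, treated with 0.3% H2O2, blocked in 1% fish gel, then anti-c-Fos 1:500 for 24 h and biotinylated IgG. Six 20 μm sections ≥90 μm apart per animal, each with six random 20× fields counted. n = 6−8 per group.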

The test system of data set [9] is Rattus norvegicus. Briefly: Antinociceptive activity in formalin-induced Wistar rat pups pain model assessed as downregulation of c-Fos expression in thalamus at 10 mg/kg, ip administered on postnatal day 7 measured after 3 days post formalin challenge by immunohistochemical staining assay relative to control. The class given is functional, organism-based. The essentials: as §2

The subject of data set [10] is Rattus norvegicus. Briefly: Antinociceptive activity in formalin-induced Wistar rat pups pain model assessed as upregulation of substance P receptor expression in alveus at 10 mg/kg, ip administered 1 hr on postnatal day 7 prior to formalin challenge measured on postnatal day 21 by immunohistochemical staining assay relative to control. The class given is functional, organism-based. The essentials: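 Substance P receptor immunostaining at P21, 14 days after the 3-day formalin or saline protocol with ip honokiol or corn oil. Sections fixed in formalin then cold methanol, 0.2% Triton under 3 min, 1% fish gel block 1 h, primary antibody 24 h, then secondary. Positive cells counted in the hippocampal alveus, mean ± SEM.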

In data set [11] the test system is Rattus norvegicus. Briefly: Antinociceptive activity in Wistar rat pups assessed as paw-licking at 10 mg/kg, ip administered 1 hr on postnatal day 7 prior to formalin challenge measured for 60 secs at 5 mins interval for 60 mins. In kind it is functional, organism-based. Put shortly: as §1
The test system of data set [12] is Rattus norvegicus. In words: Antinociceptive activity in formalin-induced Wistar rat pups pain model assessed as increased in discrimination ratio at 10 mg/kg, ip administered 1 hr on postnatal day 7 prior to formalin challenge measured on postnatal day 21 by novel object recognition test.

Turning to `C=CCc1ccc(O)c(-c2ccc(O)c(CC=C)c2)c1` [HONOKIOL], the result in [1], in data set [2], in data set [3], in data set [5], in data set [6] and in data set [8] was Active. Also, the result in data set [9], in [10], in data set [11] and in data set [12] was Active. In data set [4], the Time is reported as 30 min. Besides, the Activity in [7] came out at 4000 mm.
